Source: ChEMBL document CHEMBL1124918, “Synthesis and evaluation of alpha-[[(2-haloethyl)amino]methyl]-2- nitro-1H-imidazole-1-ethanols as prodrugs of alpha-[(1-aziridinyl)methyl]-2- nitro-1H-imidazole-1-ethanol (RSU-1069) and its analogues which are radiosensitizers and bioreductively activated cytotoxins” (J Med Chem, 1990)

How the values were obtained:
[1] = system: Mus musculus; test: Maximum tolerated dose was determined for compound administered intraperitoneally in C3H/He mice; type: functional
Outline: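 Female C3H/He mice, 8–12 weeks old, bearing KHT sarcoma. Given ip within 10 min, 0.5 mL/25 g (1 mL/25 g if solubility-limited). Escalating single doses to groups of 2–3 mice; MTD is the highest dose without severe or persistent clinical signs or death within 24 h.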

[2] = Half-life at pH of 5.5-6.0 at 4 degree Centigrade; conditions: pH 5.5-6.0
[3] = system: Mus musculus; test: Maximum tolerated dose was determined for compound administered intraperitoneally as a suspension in arachis oil in C3H/He mice; type: functional
[4] = system: V79; test: Concentration which reduced survival to 1% following incubation 3 hours with V79 mammalian cells under aerobic (Cair) conditions; type: functional, cell-based; conditions: Cricetulus griseus
Outline: (§1)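 Chinese hamster V79-379A cells, 1.5 × 10⁶ per glass bottle, grown to confluency over 48 h. Exposed for 3 h at 37 °C to a range of agent concentrations in growth medium (pH 7.4), under aerobic or hypoxic conditions. Cells then trypsinized, diluted and plated for colony formation. The ratio is aerobic over hypoxic concentration.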

[5] = system: V79; test: Concentration which reduced survival to 1% following incubation 3 hours with V79 mammalian cells under hypoxic (Cnitrogen) conditions; type: functional, cell-based; conditions: Cricetulus griseus; outline: as §1
[6] = Ratio of concentration which reduced V79 cell survival to 1% under aerobic conditions to that of hypoxic conditions; type: functional; outline: as §1
[7] = Half-life at pH of 5.5-6.0 at 23 degree Centigrade; type: ADME; conditions: pH 5.5
Outline: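 Agent (0.2–0.5 mM) incubated in PBS, with or without NaHCO₃ (24–107 mM), pH adjusted right after preparation, at 23 °C. Aliquots taken over time and checked for loss by isocratic HPLC on a CN column, UV at 313 nm. Mobile phase was 10–25% methanol in 10 mM KH₂PO₄, pH 3.0.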

[8] = Half-life at pH of 7.0 at 4 degree Centigrade; type: ADME; conditions: pH 7
Outline: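 Agent (0.2–0.5 mM) incubated in PBS at pH 7.0 and 4 °C, with pH adjusted right after the solution was made. Aliquots taken at set times were analysed by isocratic HPLC on a CN column, with UV detection at 313 nm. Mobile phase was 10–25% methanol in 10 mM KH2PO4, pH 3.0, at 2 mL min⁻¹. Half-life came from loss of parent compound.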

Compound	MTD [1]	Concentration [4]	Concentration [5]	Ratio [6]	also measured
CCNCC(O)Cn1ccnc1[N+](=O)[O-] (centres undefined)	3.9 mM/kg	–	–	–	–
Br.CC(C)(CBr)NCC(O)Cn1ccnc1[N+](=O)[O-] (centres undefined)	1 mM/kg	–	–	–	half-life [2]: < 5 min
Br.CC(C)(Br)C(C)(C)NCC(O)Cn1ccnc1[N+](=O)[O-] (centres undefined)	0.7 mM/kg	–	–	–	half-life [2]: < 2 min
CC1(C)N(CC(O)Cn2ccnc2[N+](=O)[O-])C1(C)C (centres undefined)	–	–	–	–	MTD [3]: 1.5 mM/kg
O=[N+]([O-])c1nccn1CC(O)CN1CC1 (centres undefined)	0.4 mM/kg	0.3 mM	0.003 mM	100	–
Br.O=[N+]([O-])c1nccn1CC(O)CNCCBr (centres undefined)	1 mM/kg	2.3 mM	0.09 mM	25.5	half-life [7]: 30 min
O=[N+]([O-])c1nccn1CC(O)CNCCO (centres undefined)	–	70 mM	3.5 mM	20	–
Br.C[C@@H](Br)[C@@H](C)NCC(O)Cn1ccnc1[N+](=O)[O-] (some centres undefined)	1 mM/kg	–	–	–	half-life [8]: 30 min
Cl.F.O=[N+]([O-])c1nccn1CC(O)CNCCF (centres undefined)	–	35 mM	2.5 mM	14	–
C[C@@H]1[C@H](C)N1CC(O)Cn1ccnc1[N+](=O)[O-] (some centres undefined)	3 mM/kg	–	–	–	–
CC(C)(CCl)NCC(O)Cn1ccnc1[N+](=O)[O-].Cl (centres undefined)	0.8 mM/kg	–	–	–	half-life [2]: 76 min
Cl.O=[N+]([O-])c1nccn1CC(O)CNCCCl (centres undefined)	1.5 mM/kg	5 mM	0.35 mM	14.3	half-life [7]: > 300 min; half-life [8]: ~280 min
C[C@@H](Cl)[C@@H](C)NCC(O)Cn1ccnc1[N+](=O)[O-].Cl (some centres undefined)	3 mM/kg	–	–	–	half-life [7]: 120 min
I.O=[N+]([O-])c1nccn1CC(O)CNCCI (centres undefined)	–	2.4 mM	0.08 mM	30	–
CC(C)(Cl)C(C)(C)NCC(O)Cn1ccnc1[N+](=O)[O-].Cl (centres undefined)	1.3 mM/kg	–	–	–	half-life [2]: < 2 min
